Data from ChEMBL document CHEMBL4017537, “Discovery of a Potent and Specific M. tuberculosis Leucyl-tRNA Synthetase Inhibitor: (S)-3-(Aminomethyl)-4-chloro-7-(2-hydroxyethoxy)benzo[c][1,2]oxaborol-1(3H)-ol (GSK656)” (J Med Chem, 2017).
Converted amounts (≈) assume the structure as drawn.

Columns and labels:
[1] = system: Mycobacterium tuberculosis; test: Antimicrobial activity against Mycobacterium tuberculosis H37Rv; type: functional
Leucine--tRNA ligase = target: T1, Leucine--tRNA ligase (Mycobacterium tuberculosis (strain ATCC 25618 / H37Rv), UniProt P9WFV1); test: Inhibition of Mycobacterium tuberculosis H37Rv N-terminal 6His-tagged LeuRS expressed in Escherichia coli BL21(DE3) assessed as L-[14C]leucine incorporation in to Escherichia coli tRNA after 20 mins by liquid scintillation counting analysis
T1 sequence (P9WFV1 whole entry): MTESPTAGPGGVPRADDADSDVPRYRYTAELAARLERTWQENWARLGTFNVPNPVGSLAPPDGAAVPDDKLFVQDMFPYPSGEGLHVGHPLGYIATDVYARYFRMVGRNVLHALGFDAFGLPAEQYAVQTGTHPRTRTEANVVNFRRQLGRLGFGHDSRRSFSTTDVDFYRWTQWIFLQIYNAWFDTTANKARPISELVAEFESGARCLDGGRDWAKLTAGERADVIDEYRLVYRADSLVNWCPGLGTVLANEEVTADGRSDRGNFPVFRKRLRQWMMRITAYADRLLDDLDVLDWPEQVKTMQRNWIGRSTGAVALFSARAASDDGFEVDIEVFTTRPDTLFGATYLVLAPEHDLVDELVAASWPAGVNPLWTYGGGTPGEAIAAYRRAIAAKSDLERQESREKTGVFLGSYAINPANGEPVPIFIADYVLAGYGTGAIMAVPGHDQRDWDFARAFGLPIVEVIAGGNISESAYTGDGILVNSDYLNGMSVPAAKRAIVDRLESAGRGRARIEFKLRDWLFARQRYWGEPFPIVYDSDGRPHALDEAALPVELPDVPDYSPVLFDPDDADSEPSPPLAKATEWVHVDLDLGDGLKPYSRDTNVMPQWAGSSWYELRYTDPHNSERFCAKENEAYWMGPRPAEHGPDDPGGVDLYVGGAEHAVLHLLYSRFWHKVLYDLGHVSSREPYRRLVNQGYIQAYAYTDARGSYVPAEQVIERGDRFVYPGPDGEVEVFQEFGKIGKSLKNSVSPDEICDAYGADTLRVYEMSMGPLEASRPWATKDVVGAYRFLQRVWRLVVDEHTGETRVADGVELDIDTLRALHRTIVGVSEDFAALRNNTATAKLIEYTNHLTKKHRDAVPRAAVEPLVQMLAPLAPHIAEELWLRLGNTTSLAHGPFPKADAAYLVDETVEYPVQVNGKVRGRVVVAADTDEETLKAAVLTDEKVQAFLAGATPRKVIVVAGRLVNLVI
Summary of the method: (§1)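 N-terminal His6-tagged LeuRS expressed in E. coli BL21(DE3), codon-optimized. 50 mM HEPES-KOH pH 8.0, 30 mM MgCl2, 30 mM KCl, 13 μM L-[14C]leucine, 15 μM tRNA (E. coli total; brewer's yeast for human cytoplasmic enzyme), 0.02% BSA, 1 mM DTT, 30 °C. Inhibitor preincubated 20 min, started with 4 mM ATP, TCA-quenched after 7 min, filtered, scintillation counted; four-parameter logistic IC50.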

HepG2 = test: Cytotoxicity against human HepG2 cells assessed as reduction in cell viability after 48 hrs by CellTiter-Glo assay; type: cell-based; conditions: HepG2, 48 h
Summary of the method: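 HepG2 cells seeded at 10 000/well in EMEM with 5% FCS and 2 mM glutamine. After 24 h, ten 1:2 serial compound dilutions (0.5% DMSO final) added in duplicate for 48 h. Read-out by CellTiter-Glo luminescence per table footnote; the method text also describes resazurin fluorescence (ex 515/em 590 nm). Sigmoidal variable-slope fit.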

[2] = target: T2, Leucine--tRNA ligase, cytoplasmic (Homo sapiens, UniProt Q9P2J5); test: Inhibition of human N-terminal 6His-tagged cytoplasmic LeuRS expressed in Escherichia coli BL21(DE3) assessed as […] after 20 mins by liquid scintillation counting analysis
T2 sequence (Q9P2J5 whole entry): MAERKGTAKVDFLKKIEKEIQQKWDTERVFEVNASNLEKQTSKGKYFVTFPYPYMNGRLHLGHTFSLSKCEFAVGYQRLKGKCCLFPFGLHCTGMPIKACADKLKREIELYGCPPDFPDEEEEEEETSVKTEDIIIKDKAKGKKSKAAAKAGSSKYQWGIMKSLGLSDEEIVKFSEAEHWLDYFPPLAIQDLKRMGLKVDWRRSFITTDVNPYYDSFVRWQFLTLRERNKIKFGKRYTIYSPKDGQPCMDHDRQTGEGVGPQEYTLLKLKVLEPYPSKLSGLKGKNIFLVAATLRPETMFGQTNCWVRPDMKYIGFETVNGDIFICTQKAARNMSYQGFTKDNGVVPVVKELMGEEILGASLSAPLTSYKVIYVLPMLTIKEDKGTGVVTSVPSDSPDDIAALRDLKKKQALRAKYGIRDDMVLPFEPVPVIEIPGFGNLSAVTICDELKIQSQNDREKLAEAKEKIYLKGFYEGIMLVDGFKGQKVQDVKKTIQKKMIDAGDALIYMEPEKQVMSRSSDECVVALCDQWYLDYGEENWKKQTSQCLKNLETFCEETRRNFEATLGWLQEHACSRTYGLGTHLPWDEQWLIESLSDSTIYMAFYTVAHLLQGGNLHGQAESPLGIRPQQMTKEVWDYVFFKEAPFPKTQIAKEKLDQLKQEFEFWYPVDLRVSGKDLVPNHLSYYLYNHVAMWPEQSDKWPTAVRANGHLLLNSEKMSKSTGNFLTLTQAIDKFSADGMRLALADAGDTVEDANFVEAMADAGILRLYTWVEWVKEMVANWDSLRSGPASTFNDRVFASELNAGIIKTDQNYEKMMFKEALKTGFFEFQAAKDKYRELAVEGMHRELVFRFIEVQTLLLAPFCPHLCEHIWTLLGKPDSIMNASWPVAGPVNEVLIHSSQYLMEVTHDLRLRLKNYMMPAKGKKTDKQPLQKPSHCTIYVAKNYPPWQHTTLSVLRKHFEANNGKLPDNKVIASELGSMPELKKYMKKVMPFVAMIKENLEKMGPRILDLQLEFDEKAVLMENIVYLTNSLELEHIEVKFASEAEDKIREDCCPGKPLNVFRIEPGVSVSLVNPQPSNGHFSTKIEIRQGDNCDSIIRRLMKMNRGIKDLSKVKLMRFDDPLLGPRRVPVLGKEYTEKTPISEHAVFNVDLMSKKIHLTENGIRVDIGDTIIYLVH

cytoplasmic LeuRS = test: Selectivity index, ratio of EC50 for inhibition of cytoplasmic LeuRS in HepG2 cells assessed as reduction in protein synthesis to MIC for Mycobacterium tuberculosis H37Rv; type: toxicity, cell-based; conditions: human, read-out: Selectivity Index
Summary of the method: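 Ratio of HepG2 protein-synthesis EC50 to MIC against M. tuberculosis H37Rv.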

[3] = target: T2, Leucine--tRNA ligase, cytoplasmic; test: Inhibition of cytoplasmic LeuRS in human HepG2 cells assessed as reduction in protein synthesis preincubated for 48 hrs followed by L-[14C]leucine addition measured after 3 hrs by liquid scintillation counting analysis; type: cell-based
Summary of the method: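 HepG2 cells in DMEM/10% FCS, 3000 cells/well, exposed to compound dilutions (0.5% DMSO final) for 48 h at 37 °C. Medium then replaced with fresh medium containing 0.5 μCi L-[14C]leucine and the same compound levels for 3 h. Cells trypsinised, precipitated in ice-cold 20% TCA, filtered, washed, scintillation counted; curve-fit EC50; mean of at least duplicates.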

[4] = target: T3, Leucine--tRNA ligase, mitochondrial (Homo sapiens, UniProt Q15031); test: Inhibition of human N-terminal 6His-tagged mitochondrial LeuRS expressed in Escherichia coli BL21(DE3) assessed as L-[14C]leucine incorporation in to Escherichia coli tRNA after 20 mins by liquid scintillation counting analysis; summary of the method: as §1
T3 sequence (Q15031 whole entry): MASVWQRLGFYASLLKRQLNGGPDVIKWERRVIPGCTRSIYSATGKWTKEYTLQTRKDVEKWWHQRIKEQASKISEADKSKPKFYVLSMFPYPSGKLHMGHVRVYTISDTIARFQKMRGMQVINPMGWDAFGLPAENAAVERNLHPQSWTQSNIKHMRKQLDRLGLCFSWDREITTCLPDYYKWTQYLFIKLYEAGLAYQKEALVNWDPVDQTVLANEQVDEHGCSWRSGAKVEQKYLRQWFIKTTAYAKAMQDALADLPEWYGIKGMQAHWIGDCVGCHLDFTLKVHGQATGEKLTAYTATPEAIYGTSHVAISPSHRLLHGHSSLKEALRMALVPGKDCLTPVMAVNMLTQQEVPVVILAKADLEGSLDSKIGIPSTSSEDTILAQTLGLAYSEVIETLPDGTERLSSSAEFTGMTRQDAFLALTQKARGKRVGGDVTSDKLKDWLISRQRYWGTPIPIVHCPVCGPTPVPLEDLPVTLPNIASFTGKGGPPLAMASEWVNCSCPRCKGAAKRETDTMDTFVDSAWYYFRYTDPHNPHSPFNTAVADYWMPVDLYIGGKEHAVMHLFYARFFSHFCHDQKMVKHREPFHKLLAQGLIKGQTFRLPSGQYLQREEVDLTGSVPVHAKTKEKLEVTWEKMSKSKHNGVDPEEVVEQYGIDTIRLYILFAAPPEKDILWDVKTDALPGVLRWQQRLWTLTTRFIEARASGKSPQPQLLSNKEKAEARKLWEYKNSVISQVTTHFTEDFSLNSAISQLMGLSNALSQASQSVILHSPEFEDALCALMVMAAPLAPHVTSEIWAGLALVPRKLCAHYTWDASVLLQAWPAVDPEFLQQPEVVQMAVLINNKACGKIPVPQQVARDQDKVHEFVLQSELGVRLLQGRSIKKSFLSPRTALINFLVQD

| Compound | MIC [1] [µM] | IC50 (Leucine--tRNA ligase) [nM] | further results |
| --- | --- | --- | --- |
| NCC1OB(O)c2c(OCC(F)F)ccc(Cl)c21 (racemic) | 0.3 (≈ 0.0832 µg/mL) | 290 |  |
| NCC1OB(O)c2cc(OCCCO)cc(Br)c21 (racemic) | > 5 | 370 |  |
| CCCOc1ccc(Br)c2c1B(O)O[C@@H]2CN | 0.38 (≈ 0.114 µg/mL) | 240 |  |
| NC[C@@H]1OB(O)c2c(OCCO)ccc(Cl)c21 | 5 (≈ 1.29 µg/mL) | 10000 |  |
| NCC1OB(O)c2c(Oc3ccccc3)ccc(Cl)c21 (racemic) | 5 (≈ 1.45 µg/mL) | 340 |  |
| NCC1OB(O)c2c(OCCc3ccccc3)ccc(Cl)c21 (racemic) | 5 (≈ 1.59 µg/mL) | 720 |  |
| CCCCOc1ccc(Cl)c2c1B(O)O[C@@H]2CN | 0.6 (≈ 0.162 µg/mL) | 270 |  |
| NC[C@H]1OB(O)c2c3c(cc(Br)c21)OCCO3 | 0.03 (≈ 0.009 µg/mL) | 120 | EC50 (HepG2): 43200 nM; IC50 [2]: 118000 nM; selectivity ratio (cytoplasmic LeuRS): 1320; EC50 [3]: 39500 nM |
| COc1ccc(Cl)c2c1B(O)O[C@@H]2CN | 0.1 (≈ 0.0227 µg/mL) | 150 | EC50 (HepG2): 327000 nM; IC50 [2]: 260000 nM; selectivity ratio (cytoplasmic LeuRS): 1050; EC50 [3]: 105000 nM; IC50 [4]: > 300000 nM |
| NC[C@H]1OB(O)c2c(OCCCO)ccc(Br)c21 | 0.3 (≈ 0.0948 µg/mL) | 160 |  |
| NCC1OB(O)c2c(OCCO)ccc(Br)c21 (racemic) | 0.16 (≈ 0.0483 µg/mL) | 150 |  |
| NCC1OB(O)c2cc(OCCCO)cc(Cl)c21 (racemic) | > 5 | 440 |  |
| NC[C@@H]1OB(O)c2c3c(cc(Br)c21)OCCO3 | 40 (≈ 12 µg/mL) | 4200 |  |
| NCC1OB(O)c2cc(OCCO)cc(Cl)c21 (racemic) | > 5 | 1110 |  |
| NC[C@@H]1OB(O)c2c(OCCO)ccc(Br)c21 | 10 (≈ 3.02 µg/mL) | 14200 |  |
| CCCCOc1ccc(Br)c2c1B(O)O[C@@H]2CN | 0.45 (≈ 0.141 µg/mL) | 200 |  |
| NCC1OB(O)c2c(OCc3ccccc3)ccc(Br)c21 (racemic) | 5 (≈ 1.74 µg/mL) | 440 |  |
| NC[C@@H]1OB(O)c2c3c(cc(Cl)c21)OCCO3 | 80 (≈ 20.4 µg/mL) | 12600 |  |
| CCOc1cc(Cl)c2c(c1)B(O)OC2CN (racemic) | > 5 | 630 |  |
| CCCOc1cc(Cl)c2c(c1)B(O)OC2CN (racemic) | 1.3 (≈ 0.332 µg/mL) | 250 |  |

| Compound | MIC [1] [µM] | IC50 (Leucine--tRNA ligase) [nM] | further results |
| --- | --- | --- | --- |
| NCC1OB(O)c2c3c(cc(Br)c21)OCCO3 (racemic) | 0.5 (≈ 0.15 µg/mL) | 92 |  |
| NCC1OB(O)c2c(OCCF)ccc(Br)c21 (racemic) | 0.2 (≈ 0.0608 µg/mL) | 260 |  |
| NCC1OB(O)c2cc(OCCO)cc(Br)c21 (racemic) | > 5 | 890 |  |
| NCC1OB(O)c2c3c(cc(Br)c21)OCO3 (racemic) | > 5 | 610 |  |
| CCOc1cc(Br)c2c(c1)B(O)OC2CN (racemic) | 3.75 (≈ 1.07 µg/mL) | 260 |  |
| NCC1OB(O)c2c(OCC(F)F)ccc(Br)c21 (racemic) | 0.31 (≈ 0.0998 µg/mL) | 240 |  |
| NCC1OB(O)c2c3c(cc(Cl)c21)OCCO3 (racemic) | 0.31 (≈ 0.0792 µg/mL) | 130 |  |
| CCOc1ccc(Cl)c2c1B(O)O[C@@H]2CN | 0.1 (≈ 0.0241 µg/mL) | 56 | EC50 (HepG2): 65800 nM; selectivity ratio (cytoplasmic LeuRS): 196; EC50 [3]: 19600 nM; IC50 [4]: > 300000 nM |
| NC[C@H]1OB(O)c2c(OCCO)ccc(Br)c21 | 0.08 (≈ 0.0242 µg/mL) | 120 | EC50 (HepG2): 292000 nM; IC50 [2]: 118000 nM; selectivity ratio (cytoplasmic LeuRS): 1450; EC50 [3]: 116000 nM; IC50 [4]: > 300000 nM |
| NCC1OB(O)c2c3c(cc(Cl)c21)OCO3 (racemic) | > 5 | 250 |  |
| NC[C@H]1OB(O)c2c(OCCCO)ccc(Cl)c21 | 0.14 (≈ 0.038 µg/mL) | 470 |  |
| NCC1OB(O)c2c(OCc3ccccc3)ccc(Cl)c21 (racemic) | 5 (≈ 1.52 µg/mL) | 320 |  |
| NCC1OB(O)c2c(Oc3ccc(Br)cc3)ccc(Br)c21 (racemic) | > 5 | 690 |  |
| CCOc1cccc2c1B(O)O[C@@H]2CN | 0.6 (≈ 0.124 µg/mL) |  |  |
| NCC1OB(O)c2c(OCCF)ccc(Cl)c21 (racemic) | 0.2 (≈ 0.0519 µg/mL) | 76 |  |
| CCOc1ccc(F)c2c1B(O)O[C@@H]2CN | 0.2 (≈ 0.045 µg/mL) |  |  |
| NCC1OB(O)c2c(OCCO)ccc(Cl)c21 (racemic) | 0.63 (≈ 0.162 µg/mL) | 240 |  |
| CCCOc1cc(Br)c2c(c1)B(O)OC2CN (racemic) | 0.6 (≈ 0.18 µg/mL) | 370 |  |
| CCCOc1ccc(Cl)c2c1B(O)O[C@@H]2CN | 0.16 (≈ 0.0409 µg/mL) | 310 |  |
| NCC1OB(O)c2c(OCCc3ccccc3)ccc(Br)c21 (racemic) | > 5 | 470 |  |
